Results on five molecules are retold here after ChEMBL document CHEMBL1133321, “Synthesis of conformationally constrained analogues of KN62, a potent antagonist of the P2X7-receptor” (Bioorg Med Chem Lett, 2000).

By inhibition is commonly meant the change of the read-out against control, counted positive when it falls. In general, IC50 refers to the concentration needed to halve the response being measured. Higher therefore signals weaker potency.

Assay [1] can be described thus: Inhibition of ATP-stimulated [Ca2+] influx into macrophages loaded with fluorescent indicator fura-2-acetoxymethyl at 1000 nM concentration of compound. Format: functional. The note with it: Homo sapiens.
Assay [2] can be described thus: Inhibition of ATP-stimulated [Ca2+] influx into macrophages loaded with fluorescent indicator fura-2-acetoxymethyl at 500 nM concentration of compound. Format: functional. The note with it: Homo sapiens. An outline of the steps:
(§1)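 Washed human macrophage cells (10⁶/mL) in HEPES-buffered saline were loaded with fura-2 acetoxymethyl ester for 20 min at 37 °C in the dark, in a stirred cuvette. Cells were preincubated with compound at the stated single concentration for 5 min at 37 °C before ATP stimulation. Ca²⁺ influx was read as the 340:380 nm excitation ratio at 500 nm emission, as percent inhibition. Three repeats.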

Assay [3] in a line: Inhibition of ATP-stimulated [Ca2+] influx into macrophages loaded with fluorescent indicator fura-2-acetoxymethyl at 50 nM concentration of compound. Format: functional. The note with it: Homo sapiens. An outline of the steps:
as §1

Assay [4] concerns the target T1, P2X purinoceptor 7 (Homo sapiens, UniProt Q99572).
T1 sequence (Q99572 whole entry): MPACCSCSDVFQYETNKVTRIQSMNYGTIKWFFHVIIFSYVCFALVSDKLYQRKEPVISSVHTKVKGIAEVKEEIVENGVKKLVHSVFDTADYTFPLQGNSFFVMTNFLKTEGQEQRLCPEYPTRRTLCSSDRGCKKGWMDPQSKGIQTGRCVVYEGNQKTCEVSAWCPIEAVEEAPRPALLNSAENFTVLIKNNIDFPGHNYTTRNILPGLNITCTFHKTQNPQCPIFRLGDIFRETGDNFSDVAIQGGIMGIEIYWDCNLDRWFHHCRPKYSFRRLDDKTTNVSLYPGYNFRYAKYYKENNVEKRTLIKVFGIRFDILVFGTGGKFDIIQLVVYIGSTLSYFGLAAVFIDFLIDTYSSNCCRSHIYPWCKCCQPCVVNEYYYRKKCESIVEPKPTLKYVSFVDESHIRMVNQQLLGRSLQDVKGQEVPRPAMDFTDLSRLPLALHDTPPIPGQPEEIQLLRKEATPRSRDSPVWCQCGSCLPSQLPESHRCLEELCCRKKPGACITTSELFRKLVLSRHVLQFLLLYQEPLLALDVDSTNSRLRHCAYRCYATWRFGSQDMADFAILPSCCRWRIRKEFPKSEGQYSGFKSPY
As to the kind of experiment: Inhibitory concentration was evaluated against P2X purinoceptor 7. In a few lines: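 Human macrophage cells (10⁶/mL, washed, in HEPES-buffered saline) were fura-2-AM loaded for 20 min at 37 °C in the dark. Compounds (25–500 nM) were preincubated 5 min at 37 °C before ATP-stimulated Ca²⁺ influx was measured fluorimetrically (340:380 nm excitation ratio, 500 nm emission). IC50 is the mean from dose-response curves of at least three experiments.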

As to `O=C([C@@H]1Cc2ccc(OS(=O)(=O)c3cccc4cnccc34)cc2CN1S(=O)(=O)c1cccc2cnccc12)N1CCN(c2ccccc2)CC1`, the inhibition at 1 µM in assay [1] was 25.8%. The same molecule returned an inhibition at 0.5 µM in assay [2] of 34.5%. In assay [3], this molecule returned an inhibition at 0.05 µM of 1.66%.
As for `CN([C@@H](Cc1ccc(OS(=O)(=O)c2cccc3cnccc23)cc1)C(=O)N1CCN(c2ccccc2)CC1)S(=O)(=O)c1cccc2cnccc12`, the inhibition at 1 µM in assay [1] stood at 100%. In addition, 0.5 µM produced 100% inhibition in assay [2]. In assay [3], testing at 0.05 µM gave an inhibition of 94.4%. Besides, the midpoint of inhibition in assay [4], the IC50, lay at 13.4 nM.
The molecule `O=C([C@@H]1Cc2ccc(OS(=O)(=O)c3cccc4ccccc34)cc2CN1S(=O)(=O)c1cccc2ccccc12)N1CCN(c2ccccc2)CC1` returned an inhibition at 1 µM in assay [1] of 0%. The same molecule gave an inhibition at 0.5 µM in assay [2] of 0%. Moreover, the inhibition at 0.05 µM in assay [3] was 0%.
`O=C([C@@H]1Cc2ccc(OS(=O)(=O)c3cccc4cccnc34)cc2CN1S(=O)(=O)c1cccc2cccnc12)N1CCN(c2ccccc2)CC1` had an inhibition at 1 µM in assay [1] of 0%. The same molecule returned an inhibition at 0.5 µM in assay [2] of 3.4%. Moreover, the inhibition at 0.05 µM in assay [3] stood at 6.9%.
For `O=C([C@@H]1Cc2ccc(OS(=O)(=O)c3cccc4ncccc34)cc2CN1S(=O)(=O)c1cccc2ncccc12)N1CCN(c2ccccc2)CC1` the same measures were 66%, 72.4% and 59%.
